Assay [1] has as its target Adenosine receptors; A2b & A3 (Homo sapiens) (UniProt P29275+P0DMS8). The assay can be described thus: Selectivity ratio (h2B/hA3). It counts as protein assay.
Assay [2] addresses T1, Adenosine receptor A3 (Homo sapiens, UniProt P0DMS8).
T1 sequence (P0DMS8 whole entry): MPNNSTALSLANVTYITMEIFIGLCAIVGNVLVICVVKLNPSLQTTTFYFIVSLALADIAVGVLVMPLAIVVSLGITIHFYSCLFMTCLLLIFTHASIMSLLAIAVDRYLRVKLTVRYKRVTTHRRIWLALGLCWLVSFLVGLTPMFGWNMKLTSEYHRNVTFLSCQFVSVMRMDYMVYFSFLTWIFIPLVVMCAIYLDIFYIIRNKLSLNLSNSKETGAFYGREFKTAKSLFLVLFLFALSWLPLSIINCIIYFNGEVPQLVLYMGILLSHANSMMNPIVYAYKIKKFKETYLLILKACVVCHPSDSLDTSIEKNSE
The assay can be described thus: biochemical.

The target of assay [3] is T2, Adenosine receptor A2b (Homo sapiens, UniProt P29275).
T2 sequence (P29275 whole entry): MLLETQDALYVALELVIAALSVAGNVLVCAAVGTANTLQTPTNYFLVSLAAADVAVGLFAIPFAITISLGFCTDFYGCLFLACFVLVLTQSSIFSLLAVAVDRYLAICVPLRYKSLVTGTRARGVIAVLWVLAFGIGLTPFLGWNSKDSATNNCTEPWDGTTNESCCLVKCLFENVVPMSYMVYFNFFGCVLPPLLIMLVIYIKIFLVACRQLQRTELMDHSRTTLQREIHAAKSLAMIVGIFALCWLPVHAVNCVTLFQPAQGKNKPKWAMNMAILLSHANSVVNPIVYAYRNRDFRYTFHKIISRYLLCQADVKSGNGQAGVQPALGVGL
The assay can be described thus: Displacement of [3H]DPCPX from human Adenosine A2B receptor expressed in HEK293 cells; range 162-237. In kind it is cell-based. The method, boiled down:
(§1)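 Membranes from HEK-293 cells with human recombinant A2B receptor. Incubation 60 min at 25 °C in 50 mM Tris HCl, 10 mM MgCl2, 1 mM EDTA, 0.1 mM benzamidine, pH 7.4, with 2 IU/mL adenosine deaminase and 40 nM [3H]DPCPX. At least six to eight test concentrations. Nonspecific binding defined with NECA. n = 3-6.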

Assay [4] has as its target T3, Adenosine receptor A2a (Homo sapiens, UniProt P29274). The assay can be described thus: Displacement of [3H]SCH-58261 from human Adenosine A2A receptor expressed in HEK293 cells; range 108-163. It counts as cell-based.
In assay [5] the target is T4, Adenosine receptor A1 (Homo sapiens, UniProt P30542).
T4 sequence (P30542 whole entry): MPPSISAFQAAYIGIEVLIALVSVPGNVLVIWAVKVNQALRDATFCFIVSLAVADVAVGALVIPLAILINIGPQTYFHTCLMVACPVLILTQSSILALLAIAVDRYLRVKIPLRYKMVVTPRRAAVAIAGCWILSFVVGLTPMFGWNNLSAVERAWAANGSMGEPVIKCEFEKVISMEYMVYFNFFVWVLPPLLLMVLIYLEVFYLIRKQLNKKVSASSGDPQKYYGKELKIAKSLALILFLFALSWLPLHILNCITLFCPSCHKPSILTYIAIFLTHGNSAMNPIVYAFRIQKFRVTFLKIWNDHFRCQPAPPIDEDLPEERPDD
The assay can be described thus: Displacement of [3H]DPCPX from human Adenosine A1 receptor expressed in CHO cells; range 216-412. It counts as cell-based. The method, boiled down:
(§2)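 Human recombinant A1 receptor in CHO cell membranes, resuspended in 50 mM Tris HCl pH 7.4. Displacement run 120 min at 25 °C with 1 nM [3H]DPCPX, 50 µg protein per assay, and at least six to eight test concentrations. Nonspecific binding defined with CHA. Bound and free separated on glass-fiber filters; filter radioactivity counted. n = 3-6.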

Assay [6] addresses Adenosine receptors; A1 & A3 (Homo sapiens) (UniProt P30542+P0DMS8). The assay can be described thus: Selectivity ratio (hA1/hA3). In kind it is protein assay.
The target of assay [7] is T2, Adenosine receptor A2b. The assay can be described thus: Displacement of [3H]DPCPX binding at human Adenosine A2B receptor expressed in HEK293 cells. In kind it is cell-based. In a few lines: as §1
The target in assay [8] is T1, Adenosine receptor A3. The assay can be described thus: Displacement of [3H]MRE3008-F20 from human Adenosine A3 receptor expressed in HEK cells; range 31-50. In kind it is cell-based, HEK293.
Assay [9] deals with T3, Adenosine receptor A2a. The assay can be described thus: Displacement of [3H]SCH-58261 from human Adenosine A2A receptor expressed in HEK293 cells; range 199-311. In kind it is cell-based.
Assay [10] deals with T4, Adenosine receptor A1. The assay can be described thus: Displacement of [3H]DPCPX from human Adenosine A1 receptor expressed in CHO cells. In kind it is cell-based. In a few lines: as §2
Assay [11] has as its target T1, Adenosine receptor A3. The assay can be described thus: Displacement of [3H]MRE3008-F20 from human Adenosine A3 receptor expressed in HEK cells; range 0.29-0.47. In kind it is cell-based, HEK293.
The target in assay [12] is T3, Adenosine receptor A2a. The assay can be described thus: Displacement of [3H]SCH-58261 from human Adenosine A2A receptor expressed in HEK293 cells; range 30-54. It counts as cell-based.
Assay [13] deals with T2, Adenosine receptor A2b. The assay can be described thus: Displacement of [3H]DPCPX from human Adenosine A2B receptor expressed in HEK293 cells; range 261-336. It counts as cell-based. In a few lines:
as §1

In assay [14] the target is T4, Adenosine receptor A1. The assay can be described thus: Displacement of [3H]DPCPX from human Adenosine A1 receptor expressed in CHO cells; range 389-640. In kind it is cell-based. The method, boiled down:
as §2

The target of assay [15] is T3, Adenosine receptor A2a. The assay can be described thus: Displacement of [3H]SCH-58261 from human Adenosine A2A receptor expressed in HEK293 cells; range 300-414. It counts as cell-based.
Assay [16] addresses T1, Adenosine receptor A3. The assay can be described thus: Displacement of specific [3H]MRE3008-F20 binding at human Adenosine A3 receptor expressed in HEK cells; value ranges from 39-55. It counts as cell-based, HEK293.
In assay [17] the target is T2, Adenosine receptor A2b. The assay can be described thus: Displacement of [3H]-DPCPX from human Adenosine A2B receptor expressed in HEK293 cells; range 118-173. In kind it is cell-based. The method, boiled down:
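HEK-293 membranes expressing the human receptor were incubated 60 min at 25 °C. Six to eight test concentrations were used. Nonspecific binding was set with NECA. n = 3-6.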

In assay [18] the target is T3, Adenosine receptor A2a. The assay can be described thus: Displacement of [3H]SCH-58261 from human Adenosine A2A receptor expressed in HEK293 cells; range 255-366. In kind it is cell-based.
For assay [19], the target named is T1, Adenosine receptor A3. The assay can be described thus: Displacement of [3H]MRE3008-F20 from human Adenosine A3 receptor expressed in HEK cells; range 0.65-1.58. In kind it is cell-based, HEK293.

Some results are limits rather than exact numbers.

T3 sequence (P29274 whole entry): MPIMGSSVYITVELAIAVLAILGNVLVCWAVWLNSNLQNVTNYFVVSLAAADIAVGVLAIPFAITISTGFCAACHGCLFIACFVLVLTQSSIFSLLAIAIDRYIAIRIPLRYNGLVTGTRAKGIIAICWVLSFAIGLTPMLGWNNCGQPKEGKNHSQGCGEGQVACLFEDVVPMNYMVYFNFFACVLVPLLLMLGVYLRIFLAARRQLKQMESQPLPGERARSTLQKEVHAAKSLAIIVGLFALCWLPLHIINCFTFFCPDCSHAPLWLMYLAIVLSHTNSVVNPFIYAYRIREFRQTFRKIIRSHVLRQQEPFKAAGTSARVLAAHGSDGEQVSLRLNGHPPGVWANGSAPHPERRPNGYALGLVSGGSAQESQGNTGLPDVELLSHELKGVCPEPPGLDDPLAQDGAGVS

Consider `CCn1cc2c(nc(NC(=O)Nc3ccccc3OC)n3nc(-c4ccco4)nc23)n1`, for which the Ratio came out at 350 in assay [1] and 536 in [6]. Besides, the Ki on Adenosine receptor A3 [2] worked out at 0.56 nM; on Adenosine receptor A2b [3], 196 nM; on Adenosine receptor A2a [4], 133 nM; at Adenosine receptor A1 [5] it was 300 nM.
Take `CCn1cc2c(nc(NC(=O)Nc3ccc(S(=O)(=O)O)cc3)n3nc(-c4ccco4)nc23)n1`: the Ratio in assay [1] and in [6] was more than 250 throughout. Besides, the Ki is more than 10000 nM on Adenosine receptor A2b [7], 40 nM on Adenosine receptor A3 [8], 249 nM on Adenosine receptor A2a [9] and more than 10000 nM on Adenosine receptor A1 [10].
For `CCn1cc2c(nc(NC(=O)Nc3ccc(Br)cc3)n3nc(-c4ccco4)nc23)n1`, the Ratio stood at 800 in assay [1] and 1350 in assay [6]. In addition, the Ki amounted to 0.37 nM at Adenosine receptor A3 [11], 40 nM on Adenosine receptor A2a [12], 296 nM at Adenosine receptor A2b [13] and 500 nM on Adenosine receptor A1 [14].
With `CCCCn1cc2c(nc(NC(=O)Nc3ccc(S(=O)(=O)O)cc3)n3nc(-c4ccco4)nc23)n1`, the Ratio in assay [1] and in assay [6] was more than 213 each time. The Ki at Adenosine receptor A2b [7] was more than 10000 nM; at Adenosine receptor A2a [15], 352 nM; on Adenosine receptor A1 [10], more than 10000 nM; at Adenosine receptor A3 [16], 47 nM.
For `CCCn1cc2c(nc(NC(=O)Cc3ccccc3)n3nc(-c4ccco4)nc23)n1`, the Ki is 143 nM on Adenosine receptor A2b [17], 306 nM at Adenosine receptor A2a [18] and 1.01 nM on Adenosine receptor A3 [19]. Further, the results for the Ratio in assay [1] and in [6] were 142 and 348, respectively.

These data come from ChEMBL document CHEMBL1136016, “Synthesis, biological activity, and molecular modeling investigation of new pyrazolo[4,3-e]-1,2,4-triazolo[1,5-c]pyrimidine derivatives as human A(3) adenosine receptor antagonists” (J Med Chem, 2002).
